Columns and labels:
[1] = tested on: Brain; test: Biodistribution in iv dosed rat brain after 60 mins; type: ADME, organism-based; conditions: in vivo, 1 h
Outline: (§1)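 [18F]-labeled tracer was given to rats under isoflurane anesthesia: 0.2 ml sterile water with 1 mg/mL BSA and 10–100 μCi, into the femoral vein. Three rats per group. Animals were killed by cervical dislocation under anesthesia at the stated time. Organs were removed, weighed and counted. Uptake was calculated as percent dose against a 1% aliquot of the injected dose counted alongside.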

[2] = tested on: Blood; test: Biodistribution in iv dosed rat blood after 60 mins; type: ADME, organism-based; conditions: in vivo, 1 h; outline: as §1
[3] = tested on: Muscle tissue; test: Biodistribution in iv dosed rat muscle after 60 mins; type: ADME, organism-based; conditions: in vivo, 1 h; outline: as §1
[4] = tested on: Striatum; test: Biodistribution in iv dosed rat striatum assessed as radioactivity after 30 mins; type: ADME, organism-based; conditions: in vivo, 0.5 h
[5] = tested on: Cortex; test: Biodistribution in iv dosed rat cortex assessed as radioactivity after 240 mins; type: ADME, organism-based; conditions: in vivo, 4 h
Outline: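 Rats received the [18F] tracer under isoflurane anesthesia: 0.2 ml sterile water with 1 mg/mL BSA and 10–100 μCi, into the femoral vein. Three rats per group. After cervical dislocation under anesthesia, the cortex was dissected, weighed and gamma-counted. Percent dose/g was calculated against a 100-fold diluted aliquot of the injected dose.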

[6] = tested on: Kidney; test: Biodistribution in iv dosed rat kidney after 2 mins; type: ADME, organism-based; conditions: in vivo; outline: as §1
[7] = tested on: Nucleic Acid; test: Ratio of drug level in hypothalamus to cerebellum in rat after 120 mins; type: ADME, tissue-based; conditions: in vivo, 2 h
Outline: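 Rats, 3 per group, given ¹⁸F tracer (10–100 μCi, 0.2 ml sterile water with 1 mg/mL BSA) into the femoral vein under isoflurane. Brain regions, including hypothalamus, striatum and cerebellum, dissected, weighed and counted. % dose/g calculated against a 1% diluted aliquot of the dose. Region/cerebellum ratio is region %dose/g divided by cerebellum %dose/g. SD of the ratio propagated from both means and SDs.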

[8] = tested on: Lung; test: Biodistribution in iv dosed rat lungs after 30 mins; type: ADME, organism-based; conditions: in vivo, 0.5 h; outline: as §1
[9] = tested on: Kidney; test: Biodistribution in iv dosed rat kidney after 240 mins; type: ADME, organism-based; conditions: in vivo, 4 h; outline: as §1
[10] = tested on: Muscle tissue; test: Biodistribution in iv dosed rat muscle after 2 mins; type: ADME, organism-based; conditions: in vivo; outline: as §1
[11] = tested on: Zone of skin; test: Biodistribution in iv dosed rat skin after 240 mins; type: ADME, organism-based; conditions: in vivo, 4 h
[12] = tested on: Nucleic Acid; test: Ratio of drug level in cortex to cerebellum in rat assessed as radioactivity after 60 mins; type: ADME, tissue-based; conditions: in vivo, 1 h
[13] = tested on: Bone; test: Biodistribution in iv dosed rat bone after 240 mins; type: ADME, organism-based, Bone element; conditions: in vivo, 4 h; outline: as §1
[14] = tested on: Brain; test: Biodistribution in iv dosed rat brain after 2 mins; type: ADME, organism-based; conditions: in vivo; outline: as §1
[15] = tested on: Bone; test: Biodistribution in iv dosed rat bone after 30 mins; type: ADME, organism-based, Bone element; conditions: in vivo, 0.5 h; outline: as §1
[16] = tested on: Striatum; test: Biodistribution in iv dosed rat striatum assessed as radioactivity after 60 mins; type: ADME, organism-based; conditions: in vivo, 1 h
[17] = tested on: Kidney; test: Biodistribution in iv dosed rat kidney after 120 mins; type: ADME, organism-based; conditions: in vivo, 2 h; outline: as §1
[18] = tested on: Nucleic Acid; test: Ratio of drug level in striatum to cerebellum in rat assessed as radioactivity after 30 mins; type: ADME, tissue-based; conditions: in vivo, 0.5 h
Outline: (§2)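 Groups of three normal rats under isoflurane received the [18F] tracer (10–100 μCi in 0.2 ml sterile water containing 1 mg/mL BSA) into the femoral vein. They were killed by cervical dislocation under anesthesia at the stated time. Cortex, striatum, hippocampus, hypothalamus and cerebellum were dissected, weighed and gamma-counted. %dose/g was set against a 100-fold diluted dose aliquot, and each region was divided by cerebellum.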

[19] = tested on: Nucleic Acid; test: Ratio of drug level in hypothalamus to cerebellum in rat after 2 mins; type: ADME, tissue-based; conditions: in vivo
[20] = tested on: Nucleic Acid; test: Ratio of drug level in cortex to cerebellum in rat assessed as radioactivity after 2 mins; type: ADME, tissue-based; conditions: in vivo
[21] = tested on: Nucleic Acid; test: Ratio of drug level in cortex to cerebellum in rat assessed as radioactivity after 30 mins; type: ADME, tissue-based; conditions: in vivo, 0.5 h; outline: as §2
[22] = tested on: Liver; test: Biodistribution in iv dosed rat liver after 120 mins; type: ADME, organism-based; conditions: in vivo, 2 h; outline: as §1
[23] = tested on: Nucleic Acid; test: Ratio of drug level in striatum to cerebellum in rat assessed as radioactivity after 2 mins; type: ADME, tissue-based; conditions: in vivo
[24] = tested on: Heart; test: Biodistribution in iv dosed rat heart after 2 mins; type: ADME, organism-based; conditions: in vivo; outline: as §1
[25] = tested on: Nucleic Acid; test: Ratio of drug level in hippocampus to cerebellum in rat assessed as radioactivity after 240 mins; type: ADME, tissue-based; conditions: in vivo, 4 h
[26] = tested on: Zone of skin; test: Biodistribution in iv dosed rat skin after 2 mins; type: ADME, organism-based; conditions: in vivo
[27] = tested on: Liver; test: Biodistribution in iv dosed rat liver after 60 mins; type: ADME, organism-based; conditions: in vivo, 1 h; outline: as §1
[28] = tested on: Nucleic Acid; test: Ratio of drug level in hypothalamus to cerebellum in rat assessed as radioactivity after 240 mins; type: ADME, tissue-based; conditions: in vivo, 4 h
[29] = tested on: Kidney; test: Biodistribution in iv dosed rat kidney after 60 mins; type: ADME, organism-based; conditions: in vivo, 1 h; outline: as §1
[30] = tested on: Spleen; test: Biodistribution in iv dosed rat spleen after 60 mins; type: ADME, organism-based; conditions: in vivo, 1 h
[31] = tested on: Nucleic Acid; test: Ratio of drug level in hippocampus to cerebellum in rat assessed as radioactivity after 120 mins; type: ADME, tissue-based; conditions: in vivo, 2 h; outline: as §2
[32] = tested on: Striatum; test: Biodistribution in iv dosed rat striatum assessed as radioactivity after 2 mins; type: ADME, organism-based; conditions: in vivo
[33] = tested on: Spleen; test: Biodistribution in iv dosed rat spleen after 30 mins; type: ADME, organism-based; conditions: in vivo, 0.5 h
Outline: (§3)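 Rats, 3 per group, under isoflurane. ¹⁸F tracer (10–100 μCi) in 0.2 ml sterile water with 1 mg/mL BSA injected into the femoral vein. Killed by cervical dislocation under anesthesia at the stated time. Organs removed, weighed and counted. % dose/organ calculated against counts of a 1% diluted aliquot of the injected dose.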

[34] = tested on: Heart; test: Biodistribution in iv dosed rat heart after 120 mins; type: ADME, organism-based; conditions: in vivo, 2 h; outline: as §1
[35] = Partition coefficient, log P at pH 7.4; type: physicochemical; conditions: octanol/water
[36] = tested on: Zone of skin; test: Biodistribution in iv dosed rat skin after 120 mins; type: ADME, organism-based; conditions: in vivo, 2 h; outline: as §3
[37] = tested on: Brain; test: Biodistribution in iv dosed rat brain after 30 mins; type: ADME, organism-based; conditions: in vivo, 0.5 h; outline: as §1
[38] = tested on: Liver; test: Biodistribution in iv dosed rat liver after 30 mins; type: ADME, organism-based; conditions: in vivo, 0.5 h; outline: as §1
[39] = tested on: Blood; test: Biodistribution in iv dosed rat blood after 120 mins; type: ADME, organism-based; conditions: in vivo, 2 h; outline: as §1
[40] = tested on: Heart; test: Biodistribution in iv dosed rat heart after 60 mins; type: ADME, organism-based; conditions: in vivo, 1 h; outline: as §1
[41] = tested on: Nucleic Acid; test: Ratio of drug level in cortex to cerebellum in rat assessed as radioactivity after 120 mins; type: ADME, tissue-based; conditions: in vivo, 2 h; outline: as §2
[42] = tested on: Nucleic Acid; test: Ratio of drug level in hippocampus to cerebellum in rat assessed as radioactivity after 60 mins; type: ADME, tissue-based; conditions: in vivo, 1 h
[43] = tested on: Liver; test: Biodistribution in iv dosed rat liver after 240 mins; type: ADME, organism-based; conditions: in vivo, 4 h; outline: as §1
[44] = tested on: Nucleic Acid; test: Ratio of drug level in striatum to cerebellum in rat assessed as radioactivity after 240 mins; type: ADME, tissue-based; conditions: in vivo, 4 h
[45] = tested on: Brain; test: Biodistribution in iv dosed rat brain after 120 mins; type: ADME, organism-based; conditions: in vivo, 2 h; outline: as §1
[46] = tested on: Kidney; test: Biodistribution in iv dosed rat kidney after 30 mins; type: ADME, organism-based; conditions: in vivo, 0.5 h; outline: as §1
[47] = tested on: Nucleic Acid; test: Ratio of drug level in hippocampus to cerebellum in rat assessed as radioactivity after 30 mins; type: ADME, tissue-based; conditions: in vivo, 0.5 h; outline: as §2
[48] = tested on: Brain; test: Biodistribution in iv dosed rat brain after 240 mins; type: ADME, organism-based; conditions: in vivo, 4 h; outline: as §1
[49] = tested on: Heart; test: Biodistribution in iv dosed rat heart after 240 mins; type: ADME, organism-based; conditions: in vivo, 4 h; outline: as §1
[50] = tested on: Muscle tissue; test: Biodistribution in iv dosed rat muscle after 240 mins; type: ADME, organism-based; conditions: in vivo, 4 h; outline: as §1
[51] = tested on: Lung; test: Biodistribution in iv dosed rat lungs after 120 mins; type: ADME, organism-based; conditions: in vivo, 2 h; outline: as §1
[52] = tested on: Bone; test: Biodistribution in iv dosed rat bone after 60 mins; type: ADME, organism-based, Bone element; conditions: in vivo, 1 h; outline: as §1
[53] = tested on: Blood; test: Biodistribution in iv dosed rat blood after 240 mins; type: ADME, organism-based; conditions: in vivo, 4 h; outline: as §1
[54] = tested on: Nucleic Acid; test: Ratio of drug level in cortex to cerebellum in rat assessed as radioactivity after 240 mins; type: ADME, tissue-based; conditions: in vivo, 4 h
[55] = tested on: Lung; test: Biodistribution in iv dosed rat lungs after 60 mins; type: ADME, organism-based; conditions: in vivo, 1 h; outline: as §1
[56] = tested on: Bone; test: Biodistribution in iv dosed rat bone after 2 mins; type: ADME, organism-based, Bone element; conditions: in vivo; outline: as §1
[57] = tested on: Nucleic Acid; test: Ratio of drug level in striatum to cerebellum in rat assessed as radioactivity after 120 mins; type: ADME, tissue-based; conditions: in vivo, 2 h; outline: as §2
[58] = tested on: Lung; test: Biodistribution in iv dosed rat lungs after 240 mins; type: ADME, organism-based; conditions: in vivo, 4 h; outline: as §1
[59] = tested on: Lung; test: Biodistribution in iv dosed rat lungs after 2 mins; type: ADME, organism-based; conditions: in vivo; outline: as §1

## CN(C)Cc1cc(OCC[18F])ccc1Sc1ccccc1N
[1]
  Drug uptake: 1.21 %ID
[2]
  Drug uptake: 3.1 %ID
[3]
  Drug uptake: 8.24 %ID
[4]
  Drug uptake: 0.8 % ID/g
[5]
  Drug uptake: 0.07 % ID/g
[6]
  Drug uptake: 7.93 %ID
[7]
  Ratio: 7.83
[8]
  Drug uptake: 2.25 %ID
[9]
  Drug uptake: 1.94 %ID
[10]
  Drug uptake: 16.55 %ID
[11]
  Drug uptake: 3.77 %ID
[12]
  Ratio: 4.78
[13]
  Drug uptake: 3.3 %ID
[14]
  Drug uptake: 1.84 %ID
[15]
  Drug uptake: 7.11 %ID
[16]
  Drug uptake: 0.7 % ID/g
[17]
  Drug uptake: 2.66 %ID
[18]
  Ratio: 2.69
[19]
  Ratio: 1.28
[20]
  Ratio: 1.53
[21]
  Ratio: 3.26
[22]
  Drug uptake: 7.68 %ID
[23]
  Ratio: 1.22
[24]
  Drug uptake: 0.95 %ID
[25]
  Ratio: 2.14
[26]
  Drug uptake: 8.78 %ID
[27]
  Drug uptake: 3.74 %ID
[28]
  Ratio: 6.58
[29]
  Drug uptake: 4.04 %ID
[30]
  Drug uptake: 0.35 %ID
[31]
  Ratio: 3.71
[32]
  Drug uptake: 1.01 % ID/g
[33]
  Drug uptake: 0.65 %ID
[34]
  Drug uptake: 0.09 %ID
[35]
  logD: 2.15
[36]
  Drug uptake: 4.32 %ID
[37]
  Drug uptake: 1.85 %ID
[38]
  Drug uptake: 4.24 %ID
[39]
  Drug uptake: 4.06 %ID
[40]
  Drug uptake: 0.12 %ID
[41]
  Ratio: 4.6
[42]
  Ratio: 3.75
[43]
  Drug uptake: 2.26 %ID
[44]
  Ratio: 2.72
[45]
  Drug uptake: 0.63 %ID
[46]
  Drug uptake: 4.56 %ID
[47]
  Ratio: 2.59
[48]
  Drug uptake: 0.18 %ID
[49]
  Drug uptake: 0.04 %ID
[50]
  Drug uptake: 2.28 %ID
[51]
  Drug uptake: 0.53 %ID
[52]
  Drug uptake: 4.87 %ID
[53]
  Drug uptake: 1.74 %ID
[54]
  Ratio: 2.44
[55]
  Drug uptake: 1.4 %ID
[56]
  Drug uptake: 8.67 %ID
[57]
  Ratio: 3.85
[58]
  Drug uptake: 0.33 %ID
[59]
  Drug uptake: 13.21 %ID
